In brackets after ≈: the same amount, converted by molar mass.
Tests used:
[1] = target: Gamma-secretase; test: Inhibition of Gamma-secretase in human IMR-32 cells after 2 hrs by ELISA assay; assay type: cell-based
How it was run: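 γ-Secretase came from IMR-32 cell membranes, and compound was first diluted in DMSO. Reaction at 37 °C was started with MBPC-125 Swedish substrate, run for 2 h, then stopped with SDS. Cleaved substrate was measured by Aβ40-specific ELISA. Values are means of three experiments.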

[2] = Oxidative metabolic stability in human liver microsomes at 1 uM after 30 mins in presence of 1 mM NADPH; assay type: ADME, Microsome; settings: liver microsomes, read-out: Stability
How it was run: (§1)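 Oxidative stability: compound at 1 µM incubated 30 min at 37 °C in phosphate buffer with liver microsomes (0.5 mg/ml protein) plus 1 mM NADPH. Percent parent remaining reported. Human or mouse microsomes per line.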

[3] = Oxidative metabolic stability in mouse liver microsomes at 1 uM after 30 mins in presence of 1 mM NADPH; assay type: ADME, Microsome; settings: liver microsomes, read-out: Stability; how it was run: as §1
[4] = test system: Mus musculus; test: Reduction of cortical abeta40 level in FVB mouse at 3 mg/kg, po after 3 hrs; assay type: functional; set-up: scale not given: the % may be the effect or the level left
[5] = Apparent permeability from apical to basolateral side in MDCK2 cells at 5 uM after 120 mins; assay type: ADME, cell-based, Canis lupus familiaris, MDCK-II; settings: dog, MDCK
How it was run: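 Compound at 5 µM in mHBSS pH 7.4 applied to MDCK II cell monolayers for 120 min at 37 °C. Apical and basolateral chambers sampled and analysed by LC/MS/MS.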

[6] = Metabolic stability in mouse liver microsomes at 2 uM after 30 mins in presence of 1 mM UDPGA; assay type: ADME, Microsome; settings: read-out: Stability
How it was run: (§2)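 Glucuronidation stability: 2 µM compound incubated 30 min at 37 °C in phosphate buffer with liver microsomes (0.5 mg protein), 1 mM UDPGA, 100 mM MgCl2 and 25 µg/mL alamethicin. Read-out is percent parent compound remaining. Human or mouse microsomes per line.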

[7] = Metabolic stability in human liver microsomes at 2 uM after 30 mins in presence of 1 mM UDPGA; assay type: ADME, Microsome; settings: read-out: Stability; how it was run: as §2
[8] = Solubility in HBSS buffer at 20 mM at pH 7.4 after 1 hr; assay type: physicochemical
How it was run: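 20 mM DMSO stocks serially diluted in DMSO, then diluted 1:200 into HBSS pH 7.4. After 1 h incubation, plates read on a solubility scanner.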

| SMILES | IC50 [1] [nM] | remaining at 0.5 h, 1 µM [2] [%] | remaining at 0.5 h, 1 µM [3] [%] | Activity [4] [%] | Papp A→B at 2 h, 5 µM [5] [×10⁻⁶ cm/s] | remaining at 0.5 h, 2 µM [6] [%] | remaining at 0.5 h, 2 µM [7] [%] | solubility at 1 h [8] [µM] |
| --- | --- | --- | --- | --- | --- | --- | --- | --- |
| O=S(=O)(c1ccc(Cl)cc1)N1Cc2c[nH]nc2-c2ccccc21 | 27 | 0 | 2 | – | – | – | – | – |
| O=S(=O)(c1ccc(C(F)(F)F)cn1)N1c2ccc(F)cc2-c2n[nH]cc2[C@H]1C1CC1 | 0.67 | 95 | 83 | 43 | 24.9 | 89 | 97 | 95 (≈ 41.6 µg/mL) |
| O=S(=O)(c1ccc(C(F)(F)F)cc1)N1c2cc(N3CCOCC3)ccc2-c2n[nH]cc2C1C1CC1 (racemic) | 0.58 | 29 | 17 | – | – | – | – | – |
| O=S(=O)(c1ccc(OC(F)F)cc1)N1c2ccc(F)cc2-c2n[nH]cc2C1C1CC1 (racemic) | 0.76 | 68 | 56 | – | – | – | – | – |
| O=S(=O)(c1cccs1)N1c2cc(F)c(F)cc2-c2n[nH]cc2C1C1CC1 (racemic) | 2.9 | 1 | 5 | – | – | – | – | – |
| O=S(=O)(c1ccc(C(F)(F)F)cc1)N1c2cccnc2-c2n[nH]cc2C1C1CC1 (racemic) | 2.1 | 44 | 25 | – | – | – | – | – |
| CC1c2c[nH]nc2-c2ccccc2N1S(=O)(=O)c1ccccn1 (racemic) | 290 | 73 | 46 | – | – | – | – | – |
| CC(C)C1c2c[nH]nc2-c2ccccc2N1S(=O)(=O)c1ccc(Cl)cc1 (racemic) | 0.28 | 1 | 2 | – | – | – | – | – |
| O=S(=O)(c1ccc(C(F)(F)F)cc1)N1c2ncccc2-c2n[nH]cc2C1C1CC1 (racemic) | 1.1 | 59 | 53 | – | – | – | – | – |
| Nc1ccc(S(=O)(=O)N2c3cc(F)c(F)cc3-c3n[nH]cc3C2C2CC2)cc1 (racemic) | 85 | 53 | 35 | – | – | – | – | – |
| O=C1OCCN1c1ccc2c(c1)N(S(=O)(=O)c1ccc(C(F)(F)F)cc1)C(C1CC1)c1c[nH]nc1-2 (racemic) | 0.26 | 32 | 13 | – | – | – | – | – |
| O=S(=O)(c1ccc(Cl)cc1)N1c2ccccc2-c2n[nH]cc2C1C(F)(F)F (racemic) | 0.21 | 13 | 10 | – | – | – | – | – |
| CC1c2c[nH]nc2-c2cc(F)ccc2N1S(=O)(=O)c1ccc(Cl)cc1 (racemic) | 1.6 | 13 | 23 | – | – | – | – | – |
| CC1c2c[nH]nc2-c2c(F)cccc2N1S(=O)(=O)c1ccc(Cl)cc1 (racemic) | 1.4 | 3 | 11 | – | – | – | – | – |
| O=S(=O)(c1ccc(C(F)(F)F)cc1)N1c2cc(Cl)ccc2-c2n[nH]cc2C1C1CC1 (racemic) | 0.44 | 87 | 85 | – | – | – | – | – |
| COc1ccc(S(=O)(=O)N2c3ccccc3-c3n[nH]cc3C2C2CC2)cc1 (racemic) | 3.2 | 3 | 2 | – | – | – | – | – |
| N#Cc1ccc(S(=O)(=O)N2c3ccccc3-c3n[nH]cc3C2C2CC2)cc1 (racemic) | 0.74 | 9 | 11 | – | – | – | – | – |
| CC1c2c[nH]nc2-c2ccncc2N1S(=O)(=O)c1ccc(Cl)cc1 (racemic) | 2.6 | 6 | 3 | – | – | – | – | – |
| CC1c2c[nH]nc2-c2ccccc2N1S(=O)(=O)c1ccc(Cl)cc1 (racemic) | 1.2 | 3 | 16 | – | – | – | – | – |
| CCC1c2cn[nH]c2-c2ccccc2N1S(=O)(=O)c1ccc(Cl)cc1 (racemic) | 0.36 | 2 | 7 | – | – | – | – | – |
| O=S(=O)(c1ccc(C(F)(F)F)cc1)N1c2cc(-c3cncnc3)ccc2-c2n[nH]cc2C1C1CC1 (racemic) | 0.2 | 27 | 3 | – | – | – | – | – |
| O=S(=O)(c1ccc(C(F)(F)F)cc1)N1c2c[n+]([O-])ccc2-c2n[nH]cc2C1C1CC1 (racemic) | 2.4 | 87 | 88 | – | – | – | – | – |
| CC1c2c[nH]nc2-c2ccc(F)cc2N1S(=O)(=O)c1ccc(Cl)cc1 (racemic) | 2.1 | 6 | 23 | – | – | – | – | – |

Source: ChEMBL document CHEMBL1155356, “Design, synthesis, and structure-activity relationship of novel orally efficacious pyrazole/sulfonamide based dihydroquinoline gamma-secretase inhibitors” (Bioorg Med Chem Lett, 2009)
